Experimental data: ChEMBL document CHEMBL1126289, “Analogues of the muscarinic agent 2'-methylspiro[1-azabicyclo[2.2.2]octane-3,4'-[1,3]dioxolane]: synthesis and pharmacology” (J Med Chem, 1992)

Experiments:
Cavia porcellus [1] = organism: Cavia porcellus; assay: In vitro agonistic activity on isolated guinea pig ileum; assay type: functional
Outline: (§1)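 Longitudinal ileal muscle strips from male guinea pig were held in Krebs-Henseleit (pH 7.4, carbogen) at 37 °C under about 5 mN tension and recorded isometrically. Single agonist concentrations were added, with washout and rest between each. EC50 was read graphically. Emax was expressed as percent of the carbachol maximum. Low-efficacy agents were estimated from pooled curves of at least two experiments.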

[2] = target: T1, Muscarinic acetylcholine receptor M3 (Cavia porcellus, UniProt Q8VH26); assay: Compound was evaluated for its binding affinity against muscarinic acetylcholine receptor M3 in guinea pig parotid gland using (-)-[3H]-QNB as radioligand; assay type: tissue-based
Outline: (§2)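 Male guinea pig parotid gland homogenate was prepared in 50 mM Na/K phosphate pH 7.4 with 1 mM PMSF (protein ≤0.3 mg/mL). Triplicates were incubated with 2 nM (final) (−)-[3H]QNB at 25 °C for 210 min, with nonspecific binding defined by 10 µM atropine. Samples were separated by centrifugation and counted by scintillation. Ki came from graphical IC50 corrected by the Jacobs method, from 2–3 experiments.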

Cavia porcellus [3] = organism: Cavia porcellus; assay: Maximum response relative to that elicited by carbachol in guinea pig ileum was determined; assay type: functional; outline: as §1
Cavia porcellus [4] = organism: Cavia porcellus; assay: In vitro antagonistic activity on isolated guinea pig urinary bladder; assay type: functional
Outline: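 Bladder smooth-muscle strips from male guinea pigs (~300 g) in Krebs-Henseleit, pH 7.4, carbogen-gassed, 37 °C, ~5 mN resting tension, stabilized ≥45 min; isometric tension recorded. A control cumulative carbachol curve was run, then washout and ≥15 min rest. A fixed test-compound concentration was incubated 60 min before a second carbachol curve. Carbachol EC50s were read graphically and dose ratios calculated to give KB; 2–8 experiments.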

[5] = target: T1, Muscarinic acetylcholine receptor M3; assay: Compound was evaluated for its binding affinity against Muscarinic acetylcholine receptor M3 in guinea pig parotid gland using (-)-[3H]-QNB as radioligand; assay type: tissue-based; outline: as §2
[6] = target: T1, Muscarinic acetylcholine receptor M3; assay: Compound was evaluated for its binding affinity against muscarinic acetylcholine receptor M3 n guinea pig parotid gland using (-)-[3H]-QNB as radioligand; assay type: tissue-based; outline: as §2

T1 sequence (Q8VH26 whole entry): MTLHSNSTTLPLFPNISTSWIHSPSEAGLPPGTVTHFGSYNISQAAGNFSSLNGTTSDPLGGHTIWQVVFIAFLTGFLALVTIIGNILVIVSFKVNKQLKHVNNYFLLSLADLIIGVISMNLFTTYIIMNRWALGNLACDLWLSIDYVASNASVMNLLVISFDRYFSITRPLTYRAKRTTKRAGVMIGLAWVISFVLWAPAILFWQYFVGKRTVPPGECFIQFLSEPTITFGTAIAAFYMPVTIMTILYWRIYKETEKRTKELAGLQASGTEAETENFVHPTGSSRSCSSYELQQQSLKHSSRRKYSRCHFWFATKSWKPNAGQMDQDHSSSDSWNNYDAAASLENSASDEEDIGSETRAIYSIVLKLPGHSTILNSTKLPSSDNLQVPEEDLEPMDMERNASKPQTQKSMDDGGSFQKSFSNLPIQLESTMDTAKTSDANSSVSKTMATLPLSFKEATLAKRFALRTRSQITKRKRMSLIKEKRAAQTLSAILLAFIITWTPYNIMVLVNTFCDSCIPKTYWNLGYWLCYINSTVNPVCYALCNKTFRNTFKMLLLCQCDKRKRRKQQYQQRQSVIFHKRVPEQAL

EC50 (Cavia porcellus [4]) | Structure (SMILES) | EC50 (Cavia porcellus [1]) | Ki [2] | Emax (Cavia porcellus [3]) | Kb (Cavia porcellus [4]) | Ki [5] | Ki [6]
– | C[C@H]1CC[C@@]2(CN3CCC2CC3)O1 | 12 µM | 35 µM | 29% | 93 µM | – | –
– | C[C@@H]1C[C@@]2(CO1)CN1CCC2CC1 | 12 µM | 33 µM | 7% | 19 µM | – | –
– | C1OCC2(CN3CCC2CC3)O1 (stereo not given) | 100 µM | 86 µM | 45% | 122 µM | – | –
– | C[C@@H]1OC[C@@]2(CN3CCC2CC3)O1 | 17 µM | 25 µM | 24% | 13 µM | – | –
– | C[C@H]1C[C@@]2(CO1)CN1CCC2CC1 | 150 µM | – | 25% | 30 µM | 26 µM | –
– | C[C@H]1OC[C@@]2(CN3CCC2CC3)O1 | 6 µM | 15 µM | 91% | 4.8 µM | – | –
– | C[C@@H]1CC[C@@]2(CN3CCC2CC3)O1 | 30 µM | – | 20% | 90 µM | 78 µM | –
– | CC1(C)OCC2(CN3CCC2CC3)O1 (stereo not given) | 22 µM | – | 14% | 41 µM | – | 39 µM
1.7 µM | C[N+](C)(C)CCOC(N)=O [CARBACHOL] | 0.17 µM | – | 100% | – | – | –
